In data set [1] the target is T1, Integrin alpha-IIb/beta-3 (Homo sapiens, UniProt P05106+P08514). Kind of data set: Antagonist activity at GP2b/GP3a receptor in human platelet rich plasma assessed as inhibition of ADP-induced platelet aggregation at 50 uM preincubated for 1 min followed by ADP addition by aggregometric method relative to control. The method, boiled down: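 Human PRP from apheresis platelets, PPP from centrifugation at 3000r/min for 10 min used as reference. Compound in saline or 0.2% aqueous DMSO added to PRP, incubated 1 min, then ADP 20 μM (per table footnotes; methods list 10 μM) added. Light transmission aggregometry at 37°C, maximal aggregation vs PPP. Inhibition relative to control aggregation ratio. IC50 from at least four concentrations.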

Data set [2] concerns the target T1, Integrin alpha-IIb/beta-3. The data set can be described thus: Displacement of fibrinogen from human platelet GP2b/GP3a receptor after 2 hrs by ELISA. The method, boiled down:
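Plates coated overnight at 4°C with fibrinogen 10 µg/ml in 0.1 M carbonate pH 9.5, blocked with 1% BSA. Purified human platelet GPIIb/IIIa (20 µg/ml) added with samples for 2 h in Tris/NaCl/CaCl2/Tween buffer pH 7.5. Bound receptor detected with anti-β3 antibody (1 h, 37°C) and alkaline phosphatase conjugate with pNPP, A405. BSA-only wells subtracted. Triplicate.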

Data set [3] concerns Mus musculus. Kind of data set: Toxicity in ICR mouse assessed as bleeding time at 3 mg/kg, iv administered 30 mins prior to test by tail transection method. It is filed as organism-based. As to conditions: in vivo, 0.5 h. The method, boiled down:
(§1)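 ICR mice dosed 30 min before test, saline as control. Anesthetized with 5% chloral hydrate i.p., kept at 37°C on a heating pad. 3-mm tail tip cut off and tail immersed in 37°C saline. Time until bleeding stopped for more than 5 s recorded, accumulated within 20 min. n=6.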

The subject of data set [4] is Mus musculus. Kind of data set: Toxicity in ICR mouse assessed as bleeding time at 15 mg/kg, iv administered 30 mins prior to test by tail transection method. The class given is organism-based. Conditions: in vivo, 0.5 h. The method, boiled down:
as §1

For data set [5], the system named is Mus musculus. Kind of data set: Toxicity in ICR mouse assessed as bleeding time at 30 mg/kg, iv administered 30 mins prior to test by tail transection method. Conditions: in vivo, 0.5 h. The class given is organism-based. The method, boiled down:
as §1

Data set [6] deals with Rattus norvegicus. The data set can be described thus: Anti-thrombotic activity in iv dosed Sprague-Dawley rat arterio-venous shunt thrombosis model assessed as reduction in thrombus weight pretreated for 15 mins followed by arteriovenous shunt thrombosis induction measured after 20 mins. It is filed as functional, organism-based. Summed up: (§2)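 SD rats of both sexes, 180~220 g, dosed by tail vein injection. After 15 min, anesthetized with 10% chloral hydrate (3 ml/kg i.p.). Shunt catheter placed between left jugular vein and right common carotid artery, opened 20 min. Thrombus dried at 60°C for 20 min and weighed without the thread. n=6.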

The subject of data set [7] is Rattus norvegicus. Kind of data set: Anti-thrombotic activity in Sprague-Dawley rat arterio-venous shunt thrombosis model assessed as reduction in thrombus weight at 10 mg/kg, iv pretreated for 15 mins followed by arteriovenous shunt thrombosis induction measured after 20 mins relative to control. It is filed as functional. Also noted: scale not given: the % may be the effect or the level left. Summed up: as §2

One may read the inhibition as the change of the read-out against control, counted positive when it falls. For `Cc1ccc(S(=O)(=O)NC(Cc2ccc3cc(OCc4ccc(C(=N)N)cc4)ccc3c2)C(=O)O)cc1` (racemic), in data set [1], the inhibition is above 99.5%.

With `N=C(N)c1ccc(COc2ccc3cc(CC(NS(=O)(=O)c4ccc([N+](=O)[O-])cc4)C(=O)O)ccc3c2)cc1` (racemic), the inhibition in data set [1] turned out to be 62.9%. The same measure, in the same setting: next, `O=C(O)C(Cc1ccc2cc(OCCC3CCNCC3)ccc2c1)NS(=O)(=O)c1ccc(Br)cc1` (racemic): below 5%.

For the compound `O=C(O)C(Cc1c[nH]c2ccc(OCCCCC3CCNCC3)cc12)NS(=O)(=O)c1ccc(Br)cc1` (stereo not drawn), in data set [1], the inhibition was 38.1%.

On to `N=C(N)c1ccc(COc2ccc3cc(CC(NS(=O)(=O)c4ccc(Br)cc4)C(=O)O)ccc3c2)cc1` (racemic), for which the inhibition in data set [1] turned out to be 50.2%. For `N=C(N)c1ccc(COc2ccc3cc(CC(NC(=O)c4ccc([N+](=O)[O-])cc4)C(=O)O)ccc3c2)cc1` (racemic), the inhibition in data set [1] was above 99.5%. The term IC50 denotes the point on the concentration scale where inhibition reaches its midpoint. Consider `Cl.O=C(O)C(Cc1ccc2cc(OCCCN3CCNCC3)ccc2c1)NS(=O)(=O)c1ccccc1` (racemic), for which the IC50 in data set [2] was 80 nM. Moreover, the inhibition result in data set [2] is “Dose-dependent effect”. Also, the figures for the Time in the data set with Mus musculus [3], in the data set with Mus musculus [4] and with Mus musculus [5] were 6.72 min, 8.63 min and 9.28 min, respectively. The Activity result in the data set with Rattus norvegicus [6] was “Dose-dependent effect”; with Rattus norvegicus [7] it was 40%. Regarding `O=C(O)C(Cc1ccc2cc(OCCCC3CCNCC3)ccc2c1)NS(=O)(=O)c1ccc(Br)cc1` (racemic), the inhibition in data set [1] is below 5%. On the same count and under the same terms, next, `COc1ccc(C(=O)NC(Cc2ccc3cc(OCc4ccc(C(=N)N)cc4)ccc3c2)C(=O)O)cc1` (racemic): 32.4%. Take `CCCC(=O)NC(Cc1ccc2cc(OCc3ccc(C(=N)N)cc3)ccc2c1)C(=O)O` (racemic): the inhibition in data set [1] is above 99.5%.

On to `O=C(O)C(Cc1ccc2cc(OCC3CCNCC3)ccc2c1)NS(=O)(=O)c1ccc(Br)cc1` (racemic), for which the inhibition in data set [1] was below 5%. In the case of `N=C(N)c1ccc(COc2ccc3cc(CC(NS(=O)(=O)c4ccccc4)C(=O)O)ccc3c2)cc1` (racemic), the inhibition in data set [1] is above 99.5%. For the same compound, in data set [2], the IC50 amounted to 1330 nM and the inhibition entry was “Dose-dependent effect”. Turning to `O=C(O)C(Cc1ccc2cc(OCCCCN3CCNCC3)ccc2c1)NS(=O)(=O)c1ccc(Br)cc1` (racemic), in data set [1], the inhibition came to 91.2%. Same read-out and setting: for `N=C(N)c1ccc(COc2ccc3cc(CC(NC(=O)c4ccc(F)cc4)C(=O)O)ccc3c2)cc1` (racemic) the value was 23.3%.

In the case of `CCCCS(=O)(=O)NC(Cc1ccc2cc(OCc3ccc(C(=N)N)cc3)ccc2c1)C(=O)O` (racemic), the inhibition in data set [1] is above 99.5%. As to `O=C(O)C(Cc1ccc2cc(OCCCN3CCNCC3)ccc2c1)NS(=O)(=O)c1ccc(Br)cc1` (racemic), the inhibition in data set [1] came to 99.1%. On the same count and under the same terms, next, `O=C(O)C(Cc1ccc2cc(OCCN3CCNCC3)ccc2c1)NS(=O)(=O)c1ccc(Br)cc1` (racemic): 97.3%; `N=C(N)c1ccc(COc2ccc3cc(CC(NC(=O)c4ccccc4)C(=O)O)ccc3c2)cc1` (racemic): 49.4%; `N=C(N)c1ccc(COc2ccc3cc(CC(NC(=O)c4cccc(F)c4)C(=O)O)ccc3c2)cc1` (racemic): 49.7%. Regarding `COc1ccc(S(=O)(=O)NC(Cc2ccc3cc(OCc4ccc(C(=N)N)cc4)ccc3c2)C(=O)O)cc1` (racemic), in data set [1], the inhibition stood at 21.5%.
